Assay outcomes (PubChem BioAssay)
IDH1 mut inh: inhibitors of human IDH1 R132H. O75874. IDH1 R132H reductase, diaphorase/resazurin fluorescence, 60 min. AID 624101. inhibition, % at 10 µM. actives 0.18% (n = 70,000); in the data active = inhibition above about 34%; inconclusive = no clear call, values can overlap the other calls; inactive = below about 11%;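 also: 0% = DMSO and 100% = no enzyme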
Target sequence (O75874 whole entry R132H): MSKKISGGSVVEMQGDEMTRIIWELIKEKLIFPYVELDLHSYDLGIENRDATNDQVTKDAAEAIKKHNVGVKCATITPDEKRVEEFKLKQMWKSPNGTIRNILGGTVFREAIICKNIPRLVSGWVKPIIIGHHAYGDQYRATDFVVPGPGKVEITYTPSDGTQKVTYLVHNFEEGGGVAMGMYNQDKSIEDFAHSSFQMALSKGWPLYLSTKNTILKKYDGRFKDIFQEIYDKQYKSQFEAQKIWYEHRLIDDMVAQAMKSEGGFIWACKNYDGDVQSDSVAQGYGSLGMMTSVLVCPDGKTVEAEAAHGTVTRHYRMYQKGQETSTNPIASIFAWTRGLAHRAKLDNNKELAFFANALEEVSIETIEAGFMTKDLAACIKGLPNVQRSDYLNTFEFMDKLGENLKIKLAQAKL
KDM4C inh: inhibitors of human demethylase GASC-1 KDM4C; Q9H3R0; GST-KDM4C 2-372, H3K9me3 peptide, LANCE TR-FRET; inhibition, % at 12.5 µM; actives 0.15% (n = 96,000); AID 720574;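 active = mean replicate inhibition above about 25%, with at least 55% of replicates also reaching it, limit read from the data, passing the limit was not always enough; inconclusive = only one of those two conditions met; inactive = neither condition met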
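Material: GST-tagged GASC-1 (JMJD2C) catalytic fragment, aa 2-372 / Quantity: enzyme final amount 10 nM / Medium: HEPES buffer, pH 7.5, plus ascorbate / Doses: one test concentration per compound / Incubation: 30 min reaction, 60 min detection, RT / Measured by: LANCE TR-FRET / Read-out: inhibition from TR-FRET ratio decrease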
T cruzi growth-1: inhibitors of T. cruzi proliferation; AID 624255; inhibition, % at 8.34 µM; actives 5.9% (n = 77,000); T. cruzi beta-gal in NIH3T3, GalScreen luminescence, 90 h;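 active = mean inhibition above about 93%, with at least 55% of replicates each passing it, limit read from the data, passing the limit was not always enough; inconclusive = only one of those two conditions holds; inactive = neither condition holds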
Pf Dd2 inh: blocks growth of Plasmodium falciparum Dd2 parasites; P. falciparum Dd2 growth, SYBR Green, 72 h; hits give low values; activity change, % at 10 µM; actives 2.3% (n = 94,000); AID 1159554; in the data active = activity change below about -80%; inconclusive = no clear call, values can overlap the other calls
T cruzi growth-2: inhibitors of T. cruzi proliferation. shares compounds with T cruzi growth-1. T. cruzi beta-gal in NIH3T3, GalScreen luminescence, 90 h. inhibition, % at 8.35 µM. actives 72% (n = 5,600);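 active = mean replicate inhibition above about 95% and at least 55% of replicates individually reaching it, limit read from the data; inconclusive = only one of the two criteria is met; inactive = neither criterion is met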
T cruzi growth-3: inhibitors of T. cruzi proliferation. inhibition, % at 2.09 µM. T. cruzi beta-gal in NIH3T3, GalScreen luminescence, 90 h. AID 651740. actives 21% (n = 5,600). shares compounds with T cruzi growth-1;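 active = mean inhibition above about 95%, with at least 55% of replicates also reaching it, limit read from the data; inconclusive = meets just one of the two conditions; inactive = meets neither condition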;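 also: plate controls were neutral control median for no effect and positive control median for full effect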
NIH3T3 tox: NIH/3T3 (mouse) viability loss. shares compounds with T cruzi growth-1. NIH/3T3 viability, CellTiter-Glo ATP luminescence, 90 h. cytotoxicity (signal decrease), % at 8.35 µM. actives 14% (n = 5,600);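 active = mean signal decrease across replicates above about 35% based on untreated-well scatter, with enough replicates individually passing, limit read from the data; inconclusive = no rule stated though some were filed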;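 also: 0% = median of neutral control wells and 100% = median of positive control wells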
NIH3T3 tox 2: kills mouse NIH/3T3 fibroblasts; inhibition, % at 24.9 µM; AID 651744; NIH/3T3 viability, CellTiter-Glo ATP luminescence, 90 h; actives 56% (n = 5,600); shares compounds with T cruzi growth-1;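 active = mean loss of cell viability signal at or above a set limit, and enough replicates individually reaching it; inconclusive = meets only the mean limit or only the replicate share; inactive = meets neither condition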;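 also: 0% = median of neutral control wells and 100% = median of positive control wells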
The depositor's hits bear a star; ? = inconclusive; . = no result given. Shown are actives, neighbours in structure and some others; about 5.9% of the full set was active somewhere.

SMILES	IDH1 mut inh	KDM4C inh	T cruzi growth-1	Pf Dd2 inh	T cruzi growth-2	T cruzi growth-3	NIH3T3 tox	NIH3T3 tox 2
CN(C)C(=O)c1cccc(-c2ccc([C@H]3[C@@H](CO)N4CCCCN(Cc5cccnc5)C[C@H]34)cc2)c1	.	-0.8	?	3.0	107.2*	87.5	2.4	-16.1
Cc1cccc(-c2ccc([C@H]3[C@@H](CO)N4CCCCN(S(=O)(=O)c5cn(C)cn5)C[C@@H]34)cc2)c1	.	-2.0	-39.5	6.3	.	.	.	.
C[C@@H]1CCCCO[C@H](CN(C)Cc2ccccc2)[C@H](C)CN([C@H](C)CO)C(=O)c2cc(NC(=O)Nc3ccc4c(c3)OCO4)ccc2O1	1.4	5.2	97.8*	-77.8	105.8*	91.2	12.0	52.3*
C=CCN(C(=O)c1cc2cc3cc(OC)ccc3nc2s1)c1ccccc1	-0.3	.	.	.	.	.	.	.
C[C@H](CO)N1C[C@H](C)[C@@H](CN(C)S(=O)(=O)c2ccc(Cl)cc2)OCCCC[C@H](C)Oc2ccc(NC(=O)c3ccccc3)cc2C1=O	.	-1.5	101.7	-36.3	.	.	.	.
Cc1noc(C)c1S(=O)(=O)Nc1ccc2c(c1)C(=O)N([C@@H](C)CO)C[C@@H](C)[C@H](CN(C)Cc1ccc(C(F)(F)F)cc1)OCCCC[C@H](C)O2	12.5	-1.1	90.5	-52.6	.	.	.	.
CCn1c(SCC(=O)c2ccc(OC)cc2)nnc1-c1cc2cc(Br)ccc2o1	-0.1	.	.	.	.	.	.	.
CC(C)NC(=O)N1[C@H](C#N)[C@H](c2ccc(C#CC3CCCC3)cc2)[C@H]1CO	.	-0.4	101.5*	-69.4	102.9*	100.9*	-8.9	4.4
C[C@H]1CN([C@@H](C)CO)C(=O)Cc2cc(NC(=O)C3CCCCC3)ccc2O[C@@H]1CN(C)Cc1ccc2c(c1)OCO2	0.8	1.7	98.5*	-45.8	95.7*	33.1	-19.4	14.0
COc1ccc(CCNc2ncnc3scc(-c4cccs4)c23)cc1OC	3.2	.	.	.	.	.	.	.
O=C(c1ccccc1)N1CC[C@@H]2[C@H]1c1cc(-c3ccccc3F)ccc1N[C@@H]2CO	.	8.2	109.9*	-25.7	99.8*	83.1	20.8	30.4*
COc1ccccc1-c1ccc([C@@H]2[C@@H](CO)N3CCCCN(C(=O)CN4CCOCC4)C[C@@H]23)cc1	.	0.7	114.3*	-21.3	38.7	-28.7	3.4	25.9*
COc1ccccc1C(=O)Nc1ccc2c(c1)C(=O)N(C)[C@H]1CC[C@H](CC(=O)Nc3cccc(C(C)C)c3)O[C@@H]1CO2	.	0.4	?	.	105.8*	67.5	30.2	23.4
O=C(CSc1nc2ccccc2s1)Nc1ccc(I)cc1	1.0	.	.	.	.	.	.	.
Cc1ccc(S(=O)(=O)N(C)C[C@@H]2OCCCC[C@@H](C)Oc3ccc(NC(=O)C4CCCCC4)cc3C(=O)N([C@@H](C)CO)C[C@@H]2C)cc1	-3.2	-2.3	71.3	-78.7	.	.	.	.
CCn1c(SCC(=O)Nc2cccc(SC)c2)nnc1-c1ccc(Cl)cc1	0.0	.	.	.	.	.	.	.
COc1ccc(CSCC(N)C(=O)O)cc1Br (stereo not given)	0.4	.	.	.	.	.	.	.
COc1ccccc1NC(=O)N1C[C@H](O)COC[C@H]2O[C@H](CC(=O)NCCc3ccncc3)CC[C@@H]21	.	-0.9	?	.	36.0	-3.5	-0.6	-0.7
COc1ccc(-n2c(Cn3ncc4ccccc4c3=O)n[nH]c2=S)cc1	0.3	.	.	.	.	.	.	.
CN(C)C(=O)c1cccc(-c2ccc3c(c2)[C@H]2[C@H](CCN2C(=O)c2ccc4c(c2)OCO4)[C@H](CO)N3)c1	.	0.5	63.7	-13.9	.	.	.	.
COC(=O)C1=COC(OC2OC(CO)C(O)C(O)C2O)C2C1C(O)CC2(C)OC(C)=O (stereo not given)	-0.3	.	.	.	.	.	.	.
C[C@@H]1CCCCO[C@H](CN(C)C(=O)Nc2cccc3ccccc23)[C@H](C)CN([C@@H](C)CO)C(=O)c2cc(NC(=O)Nc3cccc4ccccc34)ccc2O1	.	0.1	38.4	-21.5	.	.	.	.
C[C@H]1CCCCO[C@@H](CN(C)Cc2ccc(C(F)(F)F)cc2)[C@@H](C)CN([C@@H](C)CO)C(=O)c2cc(NS(=O)(=O)c3cccs3)ccc2O1	0.2	-0.9	111.9*	-52.7	89.8	58.2	18.0	105.1*
